Experimental data reported in paper PMC4467529 (Bioorganic & medicinal chemistry, 2015).
“Also recorded” adds a separate entry of the source.

Assays:
[1] = test system: NF-κB; assay type: cell-based, human; details: for IC50: Homo sapiens, SW1353, read-out: NF-κB IC50; for NF-κB inhibitory activity (in words): PMA-induced SW1353 cells
Method in brief: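 SW1353 cells were grown in DMEM/F12 with 10% FBS and electroporated with an NF-κB luciferase plasmid (50 μg/mL; 160 V, one 70-ms pulse). They were plated at 1.25 × 10⁵ cells/well for 24 h. […] Parthenolide was the reference; Sp-1 served as control factor.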

[2] = In vitro cytotoxicity, Neutral Red assay; assay type: cell-based; details: pig, LLC-PK11 pig kidney epithelial cells
Method in brief: (§1)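 Cells were kept in RPMI-1640 with 10% bovine calf serum and amikacin 60 mg/L at 37 °C, 5% CO₂. They were seeded at 25,000 cells/well and grown 24 h, then exposed 48 h to test compound diluted in serum-free medium, tested up to 25 μg/ml. Viability was read by Neutral Red, as % decrease versus vehicle. IC50 came from dose curves, in triplicate, with doxorubicin as reference.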

[3] = In vitro cytotoxicity, Neutral Red assay; assay type: cell-based; details: African green monkey, Vero cells (kidney fibroblasts)
Method in brief: as §1

[4] = In vitro cytotoxicity, Neutral Red assay; assay type: cell-based; details: human, SK-OV-3 ovary carcinoma cells
Method in brief: (§2)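 Cells grown in RPMI-1640 with 10% bovine calf serum and amikacin (60 mg/L), 37°C, 5% CO₂, 95% humidity. Seeded at 25,000 cells/well, grown 24 h. Test samples diluted in serum-free medium, exposure 48 h. Viable cells counted by Neutral Red uptake; % viability loss against vehicle control. IC50 from dose curves, triplicate, means reported.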

[5] = In vitro cytotoxicity, Neutral Red assay; assay type: cell-based; details: human, BT-549 breast ductal carcinoma cells
Method in brief: as §1

[6] = In vitro cytotoxicity, Neutral Red assay; assay type: cell-based; details: human, KB oral epidermal carcinoma cells
Method in brief: as §2

[7] = In vitro cytotoxicity, Neutral Red assay; assay type: cell-based; details: human, SK-MEL malignant melanoma cells
Method in brief: as §1

[8] = test system: rat paw edema; assay: Carrageenan-induced rat paw edema assay; assay type: in vivo
Method in brief: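 Adult albino rats of both sexes (120–150 g), pre-hydrated with 3 ml water by gavage, in groups of five. Test compound or ketorolac tromethamine was suspended in distilled water with a few drops of Tween 80 and given i.p. 1 h before 1% carrageenan s.c. into the right hind subplantar paw. Controls got saline/Tween 80.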

[9] = cited from earlier work

IC50 [1]	Compound	IC50 at 48 h [2]	IC50 at 48 h [3]	IC50 at 48 h [4]	IC50 at 48 h [5]	IC50 at 48 h [6]	IC50 at 48 h [7]	in vivo anti-inflammatory activity (in words) ([8]; rat paw edema, compared to ketorolac)	Edema thickness ±SEM, 1h ([8]; rat, 30 mg/kg intraperitoneally, 1h after induction)	Edema thickness ±SEM, 2h ([8]; rat, 30 mg/kg intraperitoneally, 2h after induction)	Edema thickness ±SEM, 3h ([8]; rat, 30 mg/kg intraperitoneally, 3h after induction)	Edema thickness ±SEM, 4h ([8]; rat, 30 mg/kg intraperitoneally, 4h after induction)	NF-κB inhibitory activity (in words) [1]	anti-inflammatory and antinociceptive activities (in words) [9]
> 25 µg/mL	O=c1oc2ccccc2n1CCCCN1CCN(CCn2c(=O)oc3ccccc32)CC1 [Compound 5c, 3-(2-(4-(4-(2-oxobenzo[d]oxazol-3(2H)-yl)butyl)piperazin-1-yl)ethyl)benzo[d]oxazol-2(3H)-one]	> 25 µg/mL	> 25 µg/mL	> 25 µg/mL	> 25 µg/mL	> 25 µg/mL	> 25 µg/mL							
	c1ccc2sc(SCCCCN3CCN(CCCCSc4nc5ccccc5s4)CC3)nc2c1 [Compound 8b, 1,4-bis(4-(benzo[d]thiazol-2-ylthio)butyl)piperazine]	> 25 µg/mL	> 25 µg/mL	> 25 µg/mL	> 25 µg/mL			significant anti-inflammatory and analgesic activity; also recorded: most active dimer; also recorded: promising in vivo activity which was comparable to indomethacin and ketorolac	56.48 ± 2.14 ×10^−2 mm	55.6 ± 2.09 ×10^−2 mm	61.32 ± 1.67 ×10^−2 mm	103.54 ± 1.77 ×10^−2 mm		
> 25 µg/mL	O=c1oc2ccccc2n1CCCCCN1CCN(CCCCn2c(=O)oc3ccccc32)CC1 [Compound 5o, 3-(5-(4-(4-(2-oxobenzo[d]oxazol-3(2H)-yl)butyl)piperazin-1-yl)pentyl)benzo[d]oxazol-2(3H)-one]	> 25 µg/mL		> 25 µg/mL	> 25 µg/mL	> 25 µg/mL	> 25 µg/mL							
	O=c1oc2ccccc2n1CCCN1CCN(CCCn2c(=O)oc3ccccc32)CC1 [Compound 3c, 3,3′-(piperazine-1,4-diylbis(propane-3,1-diyl))bis(benzo[d]oxazol-2(3H)-one)]	> 25 µg/mL	> 25 µg/mL	> 25 µg/mL	> 25 µg/mL	> 25 µg/mL	> 25 µg/mL							
	O=c1sc2ccccc2n1CCCCCCN1CCN(CCn2c(=O)sc3ccccc32)CC1 [Compound 5h, 3-(6-(4-(2-(2-oxobenzo[d]thiazol-3(2H)-yl)ethyl)piperazin-1-yl)hexyl)benzo[d]thiazol-2(3H)-one]												moderately active	
	O=c1sc2ccccc2n1CCCCN1CCN(CCCn2c(=O)sc3ccccc32)CC1 [Compound 5j, 3-(3-(4-(4-(2-oxobenzo[d]thiazol-3(2H)-yl)butyl)piperazin-1-yl)propyl)benzo[d]thiazol-2(3H)-one]												moderately active	
> 25 µg/mL	O=c1sc2ccccc2n1CCCCN1CCN(CCn2c(=O)sc3ccccc32)CC1 [Compound 5d, 3-(2-(4-(4-(2-oxobenzo[d]thiazol-3(2H)-yl)butyl)piperazin-1-yl)ethyl)benzo[d]thiazol-2(3H)-one]	> 25 µg/mL	> 25 µg/mL	> 25 µg/mL	> 25 µg/mL	> 25 µg/mL	> 25 µg/mL							
> 25 µg/mL	O=c1oc2ccccc2n1CCCCCCN1CCN(CCCCCCn2c(=O)oc3ccccc32)CC1 [Compound 3i, 3,3′-(piperazine-1,4-diylbis(hexane-6,1-diyl))bis(benzo[d]oxazol-2(3H)-one)]	> 25 µg/mL	> 25 µg/mL	> 25 µg/mL		> 25 µg/mL							devoid of any activity	
	O=c1oc2ccccc2n1CCCCCN1CCN(CCn2c(=O)oc3ccccc32)CC1 [Compound 5e, 3-(5-(4-(2-(2-oxobenzo[d]oxazol-3(2H)-yl)ethyl)piperazin-1-yl)pentyl)benzo[d]oxazol-2(3H)-one]	> 25 µg/mL	> 25 µg/mL	> 25 µg/mL	> 25 µg/mL	> 25 µg/mL	> 25 µg/mL							
	O=C(c1ccccc1)c1ccc2[nH]c(=O)sc2c1 [Compound S-14080]													superior to acetylsalicylic acid and equivalent to glafenine
